Where “and” joins values, the source holds several entries; their conditions need not be identical. Equal entries are not always repeated.
Tests used:
Type in all cases: toxicity, cell-based
[1] = system: U2OS; assay: Multiplex assay against U2OS; conditions: human
Outline: (§1)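 Live cells were stained at seeding with Hoechst33342, BioTracker Green Microtubule Cytoskeleton Dye, MitoTracker Red and Annexin V Alexa Fluor 680. Following compound addition, they were imaged on a CQ1 microscope at 37°C and 5% CO2 and gated by CellPathfinder machine learning into Hoechst high-intensity objects or normal cells, with normal cells split into healthy, pyknosed or fragmented nuclei and pyknosed cells into mitotic or apoptotic. Tubulin, mitochondrial-mass and membrane-permeability phenotypes are per cents of healthy-nucleus cells.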

[2] = system: Fibroblast; assay: Multiplex assay against human fibroblast; outline: as §1
[3] = system: HEK-293T; assay: Multiplex assay against HEK293T; conditions: human; outline: as §1
[4] = 12 h, 1 µM, compound concentration 1 uM
[5] = 12 h, 10 µM, compound concentration 10 uM
[6] = 24 h, 1 µM, compound concentration 1 uM
[7] = 24 h, 10 µM, compound concentration 10 uM
[8] = 48 h, 1 µM, compound concentration 1 uM
[9] = 48 h, 10 µM, compound concentration 10 uM

Structure (SMILES): CCCCC1=NC2(CCCC2)C(=O)N1Cc1ccc(-c2ccccc2-c2nnn[nH]2)cc1 [IRBESARTAN]
- Population Apoptotic (%) [1, 4]: 83% and 77%
- Population Fragmented Nuclei (%) [1, 4]: 25% and 9%
- Population Healthy Nuclei (%) [1, 4]: 66% and 82%
- Population Hoechst High Intensity Objects (%) [1, 4]: 2% and 0%
- Population Membrane Permeable-Phenotype (%) [1, 4]: 5% and 11%
- Population Mitochondria Different-Phenotype (%) [1, 4]: 1%
- Population Mitotic Cells (%) [1, 4]: 16% and 22%
- Population Normal (%) [1, 4]: 97% and 99%
- Population Pyknosed Nuclei (%) [1, 4]: 7%
- Population Tubulin-Different-Phenotype (%) [1, 4]: 1% and 8%
- Total Cell Count [1, 4]: 233 and 124
- Population Apoptotic (%) [1, 5]: 91% and 100%
- Population Fragmented Nuclei (%) [1, 5]: 22% and 18%
- Population Healthy Nuclei (%) [1, 5]: 68% and 74%
- Population Hoechst High Intensity Objects (%) [1, 5]: 2% and 0%
- Population Membrane Permeable-Phenotype (%) [1, 5]: 4% and 8%
- Population Mitochondria Different-Phenotype (%) [1, 5]: 3% and 6%
- Population Mitotic Cells (%) [1, 5]: 8% and 0%
- Population Normal (%) [1, 5]: 97% and 100%
- Population Pyknosed Nuclei (%) [1, 5]: 9% and 8%
- Population Tubulin-Different-Phenotype (%) [1, 5]: 2% and 8%
- Total Cell Count [1, 5]: 254 and 100
- Population Apoptotic (%) [1, 6]: 70% and 66%
- Population Fragmented Nuclei (%) [1, 6]: 23% and 12%
- Population Healthy Nuclei (%) [1, 6]: 69% and 76%
- Population Hoechst High Intensity Objects (%) [1, 6]: 3% and 2%
- Population Membrane Permeable-Phenotype (%) [1, 6]: 6% and 9%
- Population Mitochondria Different-Phenotype (%) [1, 6]: 3% and 2%
- Population Mitotic Cells (%) [1, 6]: 29% and 33%
- Population Normal (%) [1, 6]: 96% and 97%
- Population Pyknosed Nuclei (%) [1, 6]: 7% and 10%
- Population Tubulin-Different-Phenotype (%) [1, 6]: 3% and 4%
- Total Cell Count [1, 6]: 241 and 142
- Population Apoptotic (%) [1, 7]: 96% and 91%
- Population Fragmented Nuclei (%) [1, 7]: 18%
- Population Healthy Nuclei (%) [1, 7]: 73% and 72%
- Population Hoechst High Intensity Objects (%) [1, 7]: 2% and 0%
- Population Membrane Permeable-Phenotype (%) [1, 7]: 6% and 7%
- Population Mitochondria Different-Phenotype (%) [1, 7]: 3%
- Population Mitotic Cells (%) [1, 7]: 4% and 8%
- Population Normal (%) [1, 7]: 97% and 99%
- Population Pyknosed Nuclei (%) [1, 7]: 8%
- Population Tubulin-Different-Phenotype (%) [1, 7]: 4% and 3%
- Total Cell Count [1, 7]: 301 and 135
- Population Apoptotic (%) [1, 8]: 97% and 94%
- Population Fragmented Nuclei (%) [1, 8]: 18% and 14%
- Population Healthy Nuclei (%) [1, 8]: 71% and 76%
- Population Hoechst High Intensity Objects (%) [1, 8]: 2% and 4%
- Population Membrane Permeable-Phenotype (%) [1, 8]: 5% and 6%
- Population Mitochondria Different-Phenotype (%) [1, 8]: 2% and 1%
- Population Mitotic Cells (%) [1, 8]: 2% and 5%
- Population Normal (%) [1, 8]: 97% and 95%
- Population Pyknosed Nuclei (%) [1, 8]: 10% and 9%
- Population Tubulin-Different-Phenotype (%) [1, 8]: 2%
- Total Cell Count [1, 8]: 357 and 198
- Population Apoptotic (%) [1, 9]: 89% and 94%
- Population Fragmented Nuclei (%) [1, 9]: 14% and 16%
- Population Healthy Nuclei (%) [1, 9]: 75% and 72%
- Population Hoechst High Intensity Objects (%) [1, 9]: 3% and 4%
- Population Membrane Permeable-Phenotype (%) [1, 9]: 7% and 9%
- Population Mitochondria Different-Phenotype (%) [1, 9]: 3% and 7%
- Population Mitotic Cells (%) [1, 9]: 10% and 5%
- Population Normal (%) [1, 9]: 96% and 95%
- Population Pyknosed Nuclei (%) [1, 9]: 9% and 10%
- Population Tubulin-Different-Phenotype (%) [1, 9]: 3% and 7%
- Total Cell Count [1, 9]: 419 and 175
- Population Apoptotic (%) [2, 4]: 40% and 38%
- Population Fragmented Nuclei (%) [2, 4]: 14% and 24%
- Population Healthy Nuclei (%) [2, 4]: 67% and 55%
- Population Hoechst High Intensity Objects (%) [2, 4]: 1% and 3%
- Population Membrane Permeable-Phenotype (%) [2, 4]: 0% and 7%
- Population Mitochondria Different-Phenotype (%) [2, 4]: 5% and 2%
- Population Mitotic Cells (%) [2, 4]: 59% and 61%
- Population Normal (%) [2, 4]: 98% and 96%
- Population Pyknosed Nuclei (%) [2, 4]: 17% and 20%
- Population Tubulin-Different-Phenotype (%) [2, 4]: 28% and 43%
- Total Cell Count [2, 4]: 159 and 187
- Population Apoptotic (%) [2, 5]: 60% and 45%
- Population Fragmented Nuclei (%) [2, 5]: 11% and 32%
- Population Healthy Nuclei (%) [2, 5]: 74% and 48%
- Population Hoechst High Intensity Objects (%) [2, 5]: 3% and 7%
- Population Membrane Permeable-Phenotype (%) [2, 5]: 3% and 12%
- Population Mitochondria Different-Phenotype (%) [2, 5]: 4% and 3%
- Population Mitotic Cells (%) [2, 5]: 40% and 54%
- Population Normal (%) [2, 5]: 96% and 92%
- Population Pyknosed Nuclei (%) [2, 5]: 13% and 18%
- Population Tubulin-Different-Phenotype (%) [2, 5]: 37% and 53%
- Total Cell Count [2, 5]: 151 and 129
- Population Apoptotic (%) [2, 6]: 47% and 31%
- Population Fragmented Nuclei (%) [2, 6]: 19% and 25%
- Population Healthy Nuclei (%) [2, 6]: 69% and 57%
- Population Hoechst High Intensity Objects (%) [2, 6]: 2% and 3%
- Population Membrane Permeable-Phenotype (%) [2, 6]: 1%
- Population Mitochondria Different-Phenotype (%) [2, 6]: 3% and 0%
- Population Mitotic Cells (%) [2, 6]: 52% and 68%
- Population Normal (%) [2, 6]: 97% and 96%
- Population Pyknosed Nuclei (%) [2, 6]: 10% and 16%
- Population Tubulin-Different-Phenotype (%) [2, 6]: 22% and 40%
- Total Cell Count [2, 6]: 170 and 183
- Population Apoptotic (%) [2, 7]: 56% and 45%
- Population Healthy Nuclei (%) [2, 7]: 74% and 47%
- Population Hoechst High Intensity Objects (%) [2, 7]: 1% and 2%
- Population Membrane Permeable-Phenotype (%) [2, 7]: 3% and 8%
- Population Mitochondria Different-Phenotype (%) [2, 7]: 7% and 5%
- Population Mitotic Cells (%) [2, 7]: 44% and 55%
- Population Normal (%) [2, 7]: 98% and 97%
- Population Pyknosed Nuclei (%) [2, 7]: 16%
- Population Tubulin-Different-Phenotype (%) [2, 7]: 37% and 60%
- Total Cell Count [2, 7]: 155 and 125
- Population Apoptotic (%) [2, 8]: 60% and 55%
- Population Fragmented Nuclei (%) [2, 8]: 21% and 31%
- Population Healthy Nuclei (%) [2, 8]: 69% and 58%
- Population Hoechst High Intensity Objects (%) [2, 8]: 3% and 2%
- Population Membrane Permeable-Phenotype (%) [2, 8]: 0% and 2%
- Population Mitochondria Different-Phenotype (%) [2, 8]: 4% and 1%
- Population Mitotic Cells (%) [2, 8]: 40% and 44%
- Population Normal (%) [2, 8]: 96% and 97%
- Population Pyknosed Nuclei (%) [2, 8]: 8% and 10%
- Population Tubulin-Different-Phenotype (%) [2, 8]: 31% and 39%
- Total Cell Count [2, 8]: 173 and 178
- Population Apoptotic (%) [2, 9]: 61% and 37%
- Population Fragmented Nuclei (%) [2, 9]: 14% and 37%
- Population Healthy Nuclei (%) [2, 9]: 66% and 48%
- Population Hoechst High Intensity Objects (%) [2, 9]: 2% and 0%
- Population Membrane Permeable-Phenotype (%) [2, 9]: 1% and 3%
- Population Mitochondria Different-Phenotype (%) [2, 9]: 5% and 1%
- Population Mitotic Cells (%) [2, 9]: 38% and 62%
- Population Normal (%) [2, 9]: 97% and 99%
- Population Pyknosed Nuclei (%) [2, 9]: 18% and 13%
- Population Tubulin-Different-Phenotype (%) [2, 9]: 38% and 58%
- Total Cell Count [2, 9]: 141 and 117
- Population Apoptotic (%) [3, 4]: 24% and 28%
- Population Fragmented Nuclei (%) [3, 4]: 9% and 8%
- Population Healthy Nuclei (%) [3, 4]: 79% and 78%
- Population Hoechst High Intensity Objects (%) [3, 4]: 9% and 4%
- Population Membrane Permeable-Phenotype (%) [3, 4]: 0%
- Population Mitochondria Different-Phenotype (%) [3, 4]: 34% and 63%
- Population Mitotic Cells (%) [3, 4]: 75% and 71%
- Population Normal (%) [3, 4]: 91% and 95%
- Population Pyknosed Nuclei (%) [3, 4]: 10% and 12%
- Population Tubulin-Different-Phenotype (%) [3, 4]: 17% and 20%
- Total Cell Count [3, 4]: 500 and 353
- Population Apoptotic (%) [3, 5]: 50% and 56%
- Population Fragmented Nuclei (%) [3, 5]: 7% and 6%
- Population Healthy Nuclei (%) [3, 5]: 70% and 78%
- Population Hoechst High Intensity Objects (%) [3, 5]: 5% and 13%
- Population Membrane Permeable-Phenotype (%) [3, 5]: 2% and 0%
- Population Mitochondria Different-Phenotype (%) [3, 5]: 46% and 66%
- Population Mitotic Cells (%) [3, 5]: 50% and 43%
- Population Normal (%) [3, 5]: 94% and 86%
- Population Pyknosed Nuclei (%) [3, 5]: 22% and 15%
- Population Tubulin-Different-Phenotype (%) [3, 5]: 50% and 33%
- Total Cell Count [3, 5]: 219 and 351
- Population Apoptotic (%) [3, 6]: 31% and 34%
- Population Fragmented Nuclei (%) [3, 6]: 9%
- Population Healthy Nuclei (%) [3, 6]: 79% and 80%
- Population Hoechst High Intensity Objects (%) [3, 6]: 4% and 7%
- Population Membrane Permeable-Phenotype (%) [3, 6]: 0%
- Population Mitochondria Different-Phenotype (%) [3, 6]: 24% and 45%
- Population Mitotic Cells (%) [3, 6]: 68% and 65%
- Population Normal (%) [3, 6]: 95% and 92%
- Population Pyknosed Nuclei (%) [3, 6]: 10% and 9%
- Population Tubulin-Different-Phenotype (%) [3, 6]: 15% and 14%
- Total Cell Count [3, 6]: 625 and 456
- Population Apoptotic (%) [3, 7]: 27% and 41%
- Population Fragmented Nuclei (%) [3, 7]: 6% and 11%
- Population Healthy Nuclei (%) [3, 7]: 77%
- Population Hoechst High Intensity Objects (%) [3, 7]: 3% and 10%
- Population Membrane Permeable-Phenotype (%) [3, 7]: 1% and 0%
- Population Mitochondria Different-Phenotype (%) [3, 7]: 37% and 49%
- Population Mitotic Cells (%) [3, 7]: 72% and 58%
- Population Normal (%) [3, 7]: 96% and 89%
- Population Pyknosed Nuclei (%) [3, 7]: 15% and 11%
- Population Tubulin-Different-Phenotype (%) [3, 7]: 32% and 22%
- Total Cell Count [3, 7]: 287 and 434
- Population Apoptotic (%) [3, 8]: 29% and 23%
- Population Fragmented Nuclei (%) [3, 8]: 11% and 9%
- Population Healthy Nuclei (%) [3, 8]: 81% and 84%
- Population Hoechst High Intensity Objects (%) [3, 8]: 3% and 2%
- Population Membrane Permeable-Phenotype (%) [3, 8]: 0% and 1%
- Population Mitochondria Different-Phenotype (%) [3, 8]: 21% and 19%
- Population Mitotic Cells (%) [3, 8]: 70% and 76%
- Population Normal (%) [3, 8]: 96% and 97%
- Population Pyknosed Nuclei (%) [3, 8]: 7% and 6%
- Population Tubulin-Different-Phenotype (%) [3, 8]: 15% and 8%
- Total Cell Count [3, 8]: 958 and 705
- Population Apoptotic (%) [3, 9]: 25% and 46%
- Population Fragmented Nuclei (%) [3, 9]: 15% and 12%
- Population Healthy Nuclei (%) [3, 9]: 75% and 80%
- Population Hoechst High Intensity Objects (%) [3, 9]: 1% and 3%
- Population Membrane Permeable-Phenotype (%) [3, 9]: 0%
- Population Mitochondria Different-Phenotype (%) [3, 9]: 21% and 26%
- Population Mitotic Cells (%) [3, 9]: 75% and 53%
- Population Normal (%) [3, 9]: 98% and 96%
- Population Pyknosed Nuclei (%) [3, 9]: 9% and 6%
- Population Tubulin-Different-Phenotype (%) [3, 9]: 15%
- Total Cell Count [3, 9]: 473 and 684

Reference: ChEMBL document CHEMBL5724801, “EUbOPEN Chemogenomics Library - Multiplex” (2024)
